# H69AR growth 86K – growth inhibitors of human H69AR lung tumor cells; H69AR lung tumor viability, ATP luminescence, 72 h; active compounds read low; viability, % at 10 µM; hit rate 6% among 85,000;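 active = viability at or below 40%; inactive = viability above 40%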;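 also: multidrug resistant small cell line overexpressing MRP-1 efflux transporter; 100% = mean luminescence of untreated control wells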
# HCT116 bCat-KO – beta-catenin-lacking colon tumor cell growth suppression | viability, % at 10 µM | hit rate 1.5% among 140,000 | HCT116 beta-catenin knockout viability, CellTiter-Glo, 60 h; active compounds read low;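 active = viability at or under a set limit, the compound median less 4 SD, cut at about 6% in these data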;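 also: 0% = Hyamine 1622 control at 20 µM and 100% = untreated cell control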
# HUVEC inhibit – human endothelial cell proliferation inhibition; HUVEC proliferation, CellTiter-Glo luminescence, 72 h; active compounds read low; AID 648; viability, % at 10 µM (by protocol); hit rate 1.1% among 86,000;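 active = viability at or below 30%; inactive = viability above 30%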;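 also: 100% = median luminescence of DMSO-only cell control wells on each plate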
# Fibroblast inh – blocks proliferation of human lung fibroblasts; LL 47 human lung fibroblast viability, ATP luminescence; active compounds read low; viability, % at 10 µM; hit rate 1.1% among 85,000; AID 719;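 active = viability at or below 50% in the single dose screen; inactive = viability above 50%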;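 also: compound exposure lasted 72 h before the ATP readout; 100% = median luminescence of untreated cell-only wells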
#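 material = human LL 47 lung fibroblast cells | dosing = compounds added from tenfold dosing solution, 0.1% DMSO final | timing = overnight cell rest, 72 h compound treatment at 37 °C | measured by = CellTiter-Glo luminescence measuring cellular ATP | evaluation = % viability versus median cells-only luminescence | control set = cell-only wells, no compound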
# PTEN del growth – growth suppressors of cells with PTEN tumor suppressor deletion | HCT116 PTEN-null viability, CellTiter-Glo, 60 h; active compounds read low | viability, % at 10 µM | hit rate 1.2% among 140,000;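 active = viability at or below a set limit, 4 SD under the median of all tested compounds, cut at about 3.7% in these data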;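 also: PTEN knockout HCT116 line with beta catenin targeted HCT116 as companion control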
# Numbers without * were called inactive; x = not tested or not shown. This excerpt belongs to a sample that is enriched for hits.
SMILES,H69AR growth 86K,HCT116 bCat-KO,HUVEC inhibit,Fibroblast inh,PTEN del growth
N#Cc1ccc2ccn(CC(=O)NC3CCCCC3)c2c1,101.2,81.6,102.0,99.9,89.6
O=C(CN1CCOCC1)Nc1ccc(OCc2ccccc2)cc1,6.9*,85.8,85.7,102.1,81.2
Cn1c(=O)n(Cc2ccc(F)cc2)c(=O)c2c1nc1n2CCCN1Cc1ccccc1,37.8*,56.4,94.1,84.6,63.2
CC(=O)C1C(c2ccccc2OC(F)F)NC(=O)NC1(O)C(F)(F)F (centres undefined),71.8,88.4,97.6,101.3,83.7
CCOC(=O)C1CCCN(C(=O)Cn2cnc3c2c(=O)n(C)c(=O)n3C)C1 (centres undefined),89.0,99.4,100.0,104.6,91.8
CCOc1ccccc1C(=O)Nc1ccc2nc(N3CCN(c4ncccn4)CC3)cc(C)c2c1,0.5*,x,6.2*,54.7,x
Cc1cccc(C)c1Nc1nnc(SCc2nc3ccccc3s2)s1,x,94.5,x,x,84.6
CCOc1ccc(S(=O)(=O)Nc2cc(OC)c(OC)cc2C(=O)O)cc1,x,97.5,x,x,101.1
CCCCCCC1CCC(C(=O)Nn2c(C)nc3ccccc3c2=O)CC1 (centres undefined),34.8*,61.9,113.3,98.2,64.9
Cc1cc(C)c(S(=O)(=O)N2CCCC(C(=O)NCCC3=CCCCC3)C2)c(C)c1 (centres undefined),40.7,71.5,88.0,88.1,65.6
CC(=O)Oc1cc2c(C(=O)NCc3ccncc3)c(C)oc2c2ccccc12,64.5,x,80.6,97.7,x
Cc1c(NC(=S)N/N=C/C=C/c2ccc([N+](=O)[O-])cc2)c(=O)n(-c2ccccc2)n1C,x,86.8,x,x,81.6
COc1ccc(C=C(C(C)=O)C(C)=O)cc1OC,22.3*,111.4,89.1,103.3,91.5
COC(=O)C1=C(C)NC(=S)N(C(C)=O)C1c1ccccc1 (centres undefined),91.4,93.2,82.5,92.5,98.6
COc1ccc(-c2noc(C)c2-c2ccc3ccccc3n2)c(O)c1,25.9*,67.3,71.0,77.6,71.3
N#Cc1sc2nc(N3CCCCC3)c3c(c2c1N)CCCC3,23.0*,7.6,7.4*,90.7,13.0
Cn1c(SCC(=O)Nc2cccc(Br)c2)nnc1-c1cc2ccccc2o1,96.7,2.6*,92.0,56.8,2.2*
O=c1oc2ccccc2cc1-c1csc(Nc2nc3c(F)cccc3s2)n1,x,5.1*,x,x,2.5*
O=[N+]([O-])c1cnccc1Nc1ccc(F)cc1,94.0,102.5,86.7,86.0,102.1
CCCCNc1nnc(SCC(=O)N2CCN(S(=O)(=O)c3ccc4ccccc4c3)CC2)s1,x,55.2,x,x,61.9
CC(=O)Nc1ccc(NC(=O)C(C)OC(=O)/C=C/c2cn(-c3ccccc3)nc2-c2cccnc2)cc1 (centres undefined),x,81.8,x,x,82.8
COc1ccc(Cl)cc1C(=O)NNC(=O)c1cccc(S(=O)(=O)N(C)C)c1,x,93.8,x,x,87.8
CCn1c(=N)n(CC(=O)c2ccc(OC)cc2)c2ccccc21,x,47.1,x,x,41.7
O=C(CCC(=O)Nc1nnc(C2CCCCC2)s1)NCc1cccs1,94.3,100.3,94.9,102.8,92.9
COc1ccc(S(=O)(=O)NCC(=O)N(CC(=O)NCC2CCCO2)c2cc(C)ccc2C)cc1 (centres undefined),36.7*,103.9,104.7,95.3,120.1
SMILES,H69AR growth 86K,HCT116 bCat-KO,HUVEC inhibit,Fibroblast inh,PTEN del growth
CCC1CSC(Nc2ccc(C(=O)/C=C/c3ccc(Br)cc3)cc2)=N1 (centres undefined),x,5.4*,x,x,2.8*
Clc1ccc2c(N/N=C/c3ccc(Br)cc3)ccnc2c1,x,1.5*,x,x,1.3*
CCOc1cccc(NC(=O)Cc2cccs2)c1,98.7,106.5,103.5,107.9,100.9
Cc1cc(SCC(=O)c2cccs2)n2nc(C)c(-c3ccc(Cl)cc3)c2n1,x,68.7,x,x,64.5
O=C(NCc1ccccc1Cl)c1cccc(C(F)(F)F)c1,x,91.1,x,x,89.1
Cc1ccccc1NC1=NS(=O)(=O)c2ccccc21,93.5,102.2,89.6,98.9,110.8
CC1CCN(S(=O)(=O)c2ccc(NC(=O)Cn3nnc(-c4ccccc4)n3)cc2)CC1,18.7*,93.8,30.1,28.7*,82.9
CCOc1ccc2nc(NS(=O)(=O)Cc3ccccc3)sc2c1,20.6*,10.9,51.9,61.6,14.1
Cc1cnc(NC(=O)CN2C(=O)C3CC=CCC3C2=O)s1 (centres undefined),94.5,101.3,96.9,99.2,90.2
Cc1cc(C)c2nc(C(F)(F)F)c(C#N)c(N)c2c1,39.5*,84.1,40.8,94.9,100.6
CC1=CC(C)(C)Nc2ccc(OC(=O)c3ccco3)cc21,x,1.6*,x,x,1.3*
O=C(Cc1n[nH]c(=O)c2ccccc12)OCC(=O)c1ccc2c(c1)OCCO2,23.6*,16.3,44.4,65.3,14.9
CCOc1cccc(-c2nnc3sc(-c4cccs4)nn23)c1,33.3*,103.8,91.8,92.4,105.3
O=c1cc(N2CCC(Cc3ccccc3)CC2)[nH]c(=O)n1C1CCCCC1,27.1*,88.0,72.1,86.8,77.3
O=C(N/N=C/c1ccc([N+](=O)[O-])o1)c1ccc(O)cc1,x,3.2*,x,x,5.0
Cc1ccc(C2CC(c3cccs3)=NN2C(=O)CSC2=NN3CCCC(=O)N=C3S2)cc1 (centres undefined),11.2*,63.0,99.1,95.8,51.2
CC[C@@H](C)[C@H](NC(=O)OC(C)(C)C)c1nnc(S(=O)(=O)Cc2cc(C)ccc2C)o1,0.2*,2.8*,38.9,13.9*,3.8*
O=C(CN1CCN(c2ccc(F)cc2)CC1)OCc1ccccc1,89.5,95.8,102.7,101.2,97.7
O=C(Nc1ccc(CN2CCCCC2)cc1)c1ccc2c(c1)OCO2,90.7,94.0,91.6,100.5,94.0
N#Cc1ccccc1Cn1c(=O)n(Cc2ccc(C(=O)NCc3ccco3)cc2)c(=O)c2ccccc21,11.6*,20.1,26.2*,53.0,19.1
COc1cccc(NC(=O)CSc2nc3ccccc3c(=O)n2CCCC(=O)N2CCCC2)c1,77.1,96.4,99.5,100.6,92.7
COc1cc(C(C[N+](=O)[O-])c2c(-c3ccccc3)cc3ccccn23)cc(OC)c1OC (centres undefined),10.6*,56.4,64.1,34.0*,35.2
CCOC(=O)C(C(C)=O)c1c(Br)c(O)c(O)c2c(C(=O)c3ccc(C)cc3)coc12 (centres undefined),1.4*,1.3*,59.5,10.3*,1.7*
CCOC(=O)c1nnn(-c2nonc2N)c1COc1cc(C)c(Cl)c(C)c1,23.7*,x,99.4,102.1,x
CCOC(=O)c1c(CN2CCN(Cc3ccccc3)CC2)n(C)c2cc(Br)c(OC)cc12,13.9*,56.0,74.8,101.4,55.8
O=C(Nc1nnc(-c2ccccc2)s1)c1cc(S(=O)(=O)N2CCOCC2)c(Cl)cc1Cl,10.0*,34.8,46.5,92.6,64.9
CCn1cc([N+](=O)[O-])c(C(=O)N2N=C(c3ccc4ccccc4c3)CC2c2ccccc2O)n1 (centres undefined),86.3,3.2*,14.7*,79.8,5.3
COCCn1nnnc1C(c1cccc(C#N)c1)N1CCCCCC1 (centres undefined),80.8,90.2,96.7,98.1,82.0
CCCCNC(=O)c1ccc2c(c1)ncn2C1CCCCC1,x,114.2,x,x,109.5
Cc1ccc2nc(/C(C#N)=C\c3ccc(Oc4ccc(C(F)(F)F)cc4[N+](=O)[O-])cc3)[nH]c2c1,x,39.0,x,x,28.3

# High-throughput results as filed in PubChem BioAssay.
